According to ChEMBL document CHEMBL4387708, “Enhancement of Benzothiazoles as Pteridine Reductase-1 Inhibitors for the Treatment of Trypanosomatidic Infections” (J Med Chem, 2019):
Calls of active or inactive are those of the source. No cut-off for these calls is given here.

How the values were obtained:
Trypanosoma cruzi = test: Growth inhibition of trypomastigote form of Trypanosoma cruzi Y infected in human U2OS cells at 50 uM measured after 72 hrs by DRAQ5 DNA dye based confocal microscopic analysis relative to control; type: organism-based; details: Trypanosoma cruzi, Y, U2OS, read-out: GI
Trypanosoma brucei [1] = test: Inhibition of N-terminal His-tagged Trypanosoma brucei pteridine reductase 1 at 50 uM using di-hydrobiopterine as substrate measured at 1 min interval for 50 mins in presence of NADPH relative to control
In short: (§1)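 Photometric PTR1 assay with NADPH and dihydrobiopterin substrate. H₄B formation is coupled non-enzymatically to cytochrome c reduction, read as signal increase at 550 nm.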

[2] = molecular target: T1, Pteridine reductase 1 (Leishmania major) (UniProt Q01782); test: Inhibition of Leishmania major pteridine reductase 1 at 50 uM using di-hydrobiopterine as substrate in presence of NADPH relative to control; in short: as §1
T1 sequence (whole entry): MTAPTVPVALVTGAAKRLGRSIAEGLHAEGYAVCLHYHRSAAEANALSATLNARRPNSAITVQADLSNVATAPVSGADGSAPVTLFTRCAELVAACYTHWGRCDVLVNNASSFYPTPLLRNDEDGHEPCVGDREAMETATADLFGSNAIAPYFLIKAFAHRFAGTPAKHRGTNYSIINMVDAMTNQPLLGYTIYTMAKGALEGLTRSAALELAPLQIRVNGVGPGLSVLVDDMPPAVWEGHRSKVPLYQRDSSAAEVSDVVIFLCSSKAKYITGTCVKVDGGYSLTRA

Cytochrome P450 1A2 = molecular target: T2, Cytochrome P450 1A2 (Homo sapiens, UniProt P05177); test: Inhibition of human CYP1A2 expressed in baculovirus infected insect cells using beetle D-luciferin as substrate preincubated for 30 mins followed by NADPH addition and measured after 30 mins by CYP450-Glo assay
T2 sequence (P05177 whole entry): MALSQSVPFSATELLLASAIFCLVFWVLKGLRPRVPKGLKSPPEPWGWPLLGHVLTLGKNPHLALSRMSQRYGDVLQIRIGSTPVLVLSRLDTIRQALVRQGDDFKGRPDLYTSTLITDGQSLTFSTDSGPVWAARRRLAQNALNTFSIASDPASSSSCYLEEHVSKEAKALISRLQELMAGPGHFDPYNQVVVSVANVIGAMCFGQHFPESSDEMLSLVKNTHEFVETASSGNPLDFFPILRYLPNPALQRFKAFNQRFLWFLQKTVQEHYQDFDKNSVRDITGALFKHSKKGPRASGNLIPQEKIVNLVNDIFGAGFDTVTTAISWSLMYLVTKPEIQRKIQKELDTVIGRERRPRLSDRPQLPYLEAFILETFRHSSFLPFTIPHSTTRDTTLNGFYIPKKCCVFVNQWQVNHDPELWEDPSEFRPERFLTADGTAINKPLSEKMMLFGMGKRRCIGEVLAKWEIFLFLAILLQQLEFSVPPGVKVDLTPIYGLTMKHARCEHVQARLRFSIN

Cytochrome P450 2C19 = Cytochrome P450 2C19 (Homo sapiens, UniProt P33261); test: Inhibition of human CYP2C19 expressed in baculovirus infected insect cells using beetle D-luciferin as substrate preincubated for 30 mins followed by NADPH addition and measured after 30 mins by CYP450-Glo assay
Trypanosoma brucei [3] = test: Growth inhibition of Trypanosoma brucei bloodstream forms at 10 uM measured after 72 hrs by resazurin-based fluorescence assay relative to control; type: organism-based; details: Trypanosoma brucei, read-out: GI
Cytochrome P450 3A4 = Cytochrome P450 3A4 (Homo sapiens, UniProt P08684); test: Inhibition of human CYP3A4 expressed in baculovirus infected insect cells using beetle D-luciferin as substrate preincubated for 30 mins followed by NADPH addition and measured after 30 mins by CYP450-Glo assay
Leishmania infantum = test: Growth inhibition of luciferase expressing Leishmania infantum axenic amastigotes infected in human THP1 cells at 10 uM measured after 72 hrs by steady-glo luminescence assay relative to control; type: organism-based; details: for inhibition at 10 µM: Leishmania infantum, THP-1, 72 h, read-out: GI; for growth inhibition (GI): leishmania infantum, 72 h, 10 µM
Cytochrome P450 2D6 = Cytochrome P450 2D6 (Homo sapiens, UniProt P10635); test: Inhibition of human CYP2D6 expressed in baculovirus infected insect cells using beetle D-luciferin as substrate preincubated for 30 mins followed by NADPH addition and measured after 30 mins by CYP450-Glo assay
[4] = Selectivity ratio of IC50 for Leishmania major pteridine reductase 1 to IC50 for N-terminal His-tagged Trypanosoma brucei pteridine reductase 1
[5] = Cytotoxicity against human A549 cells after 48 hrs by Celltiter-glo assay; type: cell-based
[6] = Cytotoxicity against human THP1 cells after 72 hrs by MTT assay; type: cell-based, THP-1; details: read-out: NOAEL
[7] = molecular target: Voltage-gated inwardly rectifying potassium channel KCNH2 (Homo sapiens, UniProt Q12809); test: Displacement of Tracer Red from human ERG by fluorescence polarization assay
[8] = Cytotoxicity against human U2OS cells assessed as reduction in cell number; type: cell-based
[9] = Mitochondrial toxicity in human 786-O cells measured after 6 hrs by MitoTracker Red chloromethyl-X-rosamine based assay; type: cell-based, 786-0
Cytochrome P450 2C9 = Cytochrome P450 2C9 (Homo sapiens, UniProt P11712); test: Inhibition of human CYP2C9 expressed in baculovirus infected insect cells using beetle D-luciferin as substrate preincubated for 30 mins followed by NADPH addition and measured after 30 mins by CYP450-Glo assay
Trypanosoma brucei [10] = test: Growth inhibition of Trypanosoma brucei bloodstream forms measured after 72 hrs by resazurin-based fluorescence assay; type: organism-based
In short: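 Mid-log bloodstream-form T. brucei were seeded at a final 5 x 10^3/mL in supplemented HMI-9 with serial compound dilutions. Cultures ran 72 h at 37 °C, 5% CO₂, then 4 h more after resazurin. Fluorescence was read at ex 540/em 620 nm, and EC₅₀ was fitted by non-linear regression.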

Pteridine reductase 1 = molecular target: T3, Pteridine reductase 1 (Leishmania major, UniProt Q01782); test: Inhibition of Leishmania major pteridine reductase 1 using di-hydrobiopterine as substrate in presence of NADPH; in short: as §1
T3 sequence (Q01782 whole entry): T1 sequence (whole entry)

Trypanosoma brucei [11] = test: Inhibition of PTR1 in Trypanosoma brucei bloodstream forms assessed as potentiation of methotrexate-induced parasitic cell growth inhibition at 10 uM measured after 72 hrs by resazurin-based fluorescence assay (reference value: 19 +/- 6%)
In short: (§2)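 Bloodstream-form T. brucei resazurin assay: 72 h at 37 °C, 5% CO₂, then fluorescence at ex 540/em 620 nm. Benzothiazole was tested at 10 μM alone and with 4 μM methotrexate. The index is the combination's activity divided by the sum of the activities of 10 μM benzothiazole and 4 μM methotrexate given separately.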

[12] = Inhibition of N-terminal His-tagged Trypanosoma brucei pteridine reductase 1 using di-hydrobiopterine as substrate measured at 1 min interval for 50 mins in presence of NADPH; in short: as §1
Trypanosoma brucei [13] = test: Inhibition of PTR1 in Trypanosoma brucei bloodstream forms assessed as potentiation of methotrexate-induced parasitic cell growth inhibition by measuring potentiation index at 10 uM measured after 72 hrs by resazurin-based fluorescence assay relative to control (methotrexate); type: functional; in short: as §2

Cytochrome P450 3A4, sequence (P08684 whole entry): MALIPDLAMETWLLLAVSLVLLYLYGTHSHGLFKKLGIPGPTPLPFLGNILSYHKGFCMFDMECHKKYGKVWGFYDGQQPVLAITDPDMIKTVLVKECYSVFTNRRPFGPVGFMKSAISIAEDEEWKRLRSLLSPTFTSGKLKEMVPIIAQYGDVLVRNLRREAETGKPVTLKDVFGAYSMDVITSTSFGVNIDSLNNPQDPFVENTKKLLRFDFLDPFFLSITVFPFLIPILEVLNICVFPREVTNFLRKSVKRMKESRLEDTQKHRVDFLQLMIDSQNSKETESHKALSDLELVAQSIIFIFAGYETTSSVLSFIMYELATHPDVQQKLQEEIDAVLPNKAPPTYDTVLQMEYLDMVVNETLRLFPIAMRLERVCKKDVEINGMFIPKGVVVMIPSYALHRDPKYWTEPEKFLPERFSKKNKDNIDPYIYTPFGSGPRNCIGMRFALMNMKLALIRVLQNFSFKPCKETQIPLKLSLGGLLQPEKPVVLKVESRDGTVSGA
Voltage-gated inwardly rectifying potassium channel KCNH2, sequence (Q12809 whole entry): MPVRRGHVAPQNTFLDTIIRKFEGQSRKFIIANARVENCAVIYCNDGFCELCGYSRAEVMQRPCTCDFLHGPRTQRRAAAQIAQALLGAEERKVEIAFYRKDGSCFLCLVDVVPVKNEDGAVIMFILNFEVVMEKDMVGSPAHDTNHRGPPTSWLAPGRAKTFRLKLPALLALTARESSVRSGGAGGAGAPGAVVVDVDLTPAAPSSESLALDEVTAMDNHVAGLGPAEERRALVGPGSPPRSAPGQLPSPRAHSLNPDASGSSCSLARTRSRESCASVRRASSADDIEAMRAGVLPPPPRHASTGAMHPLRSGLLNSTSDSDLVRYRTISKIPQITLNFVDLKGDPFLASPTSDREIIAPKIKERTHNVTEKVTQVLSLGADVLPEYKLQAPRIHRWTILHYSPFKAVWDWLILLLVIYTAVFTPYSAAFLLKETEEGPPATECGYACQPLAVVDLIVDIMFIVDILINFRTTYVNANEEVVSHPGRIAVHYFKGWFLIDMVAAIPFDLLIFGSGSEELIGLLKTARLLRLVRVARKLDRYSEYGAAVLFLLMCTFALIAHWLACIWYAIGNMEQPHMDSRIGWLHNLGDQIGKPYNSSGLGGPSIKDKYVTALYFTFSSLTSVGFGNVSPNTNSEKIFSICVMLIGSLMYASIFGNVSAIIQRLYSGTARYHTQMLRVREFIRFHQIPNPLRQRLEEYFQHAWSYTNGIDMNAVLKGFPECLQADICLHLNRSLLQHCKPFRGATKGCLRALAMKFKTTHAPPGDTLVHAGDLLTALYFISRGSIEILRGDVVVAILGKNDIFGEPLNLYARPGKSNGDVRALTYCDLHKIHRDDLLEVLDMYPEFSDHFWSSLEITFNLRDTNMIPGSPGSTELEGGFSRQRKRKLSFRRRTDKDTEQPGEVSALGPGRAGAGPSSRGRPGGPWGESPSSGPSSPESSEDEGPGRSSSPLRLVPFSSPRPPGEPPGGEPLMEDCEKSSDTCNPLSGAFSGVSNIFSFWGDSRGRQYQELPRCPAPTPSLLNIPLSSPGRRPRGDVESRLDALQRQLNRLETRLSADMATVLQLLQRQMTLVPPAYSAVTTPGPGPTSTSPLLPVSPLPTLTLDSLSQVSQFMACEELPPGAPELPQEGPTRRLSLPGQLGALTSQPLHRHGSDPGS
Cytochrome P450 2C9, sequence (P11712 whole entry): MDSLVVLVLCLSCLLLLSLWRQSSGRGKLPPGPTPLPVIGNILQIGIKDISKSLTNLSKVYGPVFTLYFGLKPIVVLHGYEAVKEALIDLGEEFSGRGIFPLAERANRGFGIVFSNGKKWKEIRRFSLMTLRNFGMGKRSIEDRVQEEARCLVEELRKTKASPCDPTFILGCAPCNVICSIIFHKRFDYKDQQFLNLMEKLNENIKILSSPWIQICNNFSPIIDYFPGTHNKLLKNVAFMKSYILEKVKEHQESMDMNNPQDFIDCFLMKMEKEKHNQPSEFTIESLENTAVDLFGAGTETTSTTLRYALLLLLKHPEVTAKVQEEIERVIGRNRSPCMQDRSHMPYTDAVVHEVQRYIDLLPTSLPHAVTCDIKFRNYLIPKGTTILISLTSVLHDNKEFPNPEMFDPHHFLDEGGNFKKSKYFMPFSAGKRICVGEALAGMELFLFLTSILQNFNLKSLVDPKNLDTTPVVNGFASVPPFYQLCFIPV
Cytochrome P450 2C19, sequence (P33261 whole entry): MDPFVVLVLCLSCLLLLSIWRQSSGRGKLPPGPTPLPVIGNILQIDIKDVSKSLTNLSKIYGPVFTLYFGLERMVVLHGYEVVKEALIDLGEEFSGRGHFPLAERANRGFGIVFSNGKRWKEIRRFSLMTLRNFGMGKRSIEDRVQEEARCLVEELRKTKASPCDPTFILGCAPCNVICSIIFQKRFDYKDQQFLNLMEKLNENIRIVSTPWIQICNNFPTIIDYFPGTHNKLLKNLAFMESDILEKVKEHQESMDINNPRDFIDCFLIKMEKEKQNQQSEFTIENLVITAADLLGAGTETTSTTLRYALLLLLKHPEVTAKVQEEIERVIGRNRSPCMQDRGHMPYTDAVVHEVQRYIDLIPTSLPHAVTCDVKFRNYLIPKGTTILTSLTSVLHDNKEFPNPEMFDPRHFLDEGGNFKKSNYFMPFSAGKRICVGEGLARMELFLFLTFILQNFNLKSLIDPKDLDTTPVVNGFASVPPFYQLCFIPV
Cytochrome P450 2D6, sequence (P10635 whole entry): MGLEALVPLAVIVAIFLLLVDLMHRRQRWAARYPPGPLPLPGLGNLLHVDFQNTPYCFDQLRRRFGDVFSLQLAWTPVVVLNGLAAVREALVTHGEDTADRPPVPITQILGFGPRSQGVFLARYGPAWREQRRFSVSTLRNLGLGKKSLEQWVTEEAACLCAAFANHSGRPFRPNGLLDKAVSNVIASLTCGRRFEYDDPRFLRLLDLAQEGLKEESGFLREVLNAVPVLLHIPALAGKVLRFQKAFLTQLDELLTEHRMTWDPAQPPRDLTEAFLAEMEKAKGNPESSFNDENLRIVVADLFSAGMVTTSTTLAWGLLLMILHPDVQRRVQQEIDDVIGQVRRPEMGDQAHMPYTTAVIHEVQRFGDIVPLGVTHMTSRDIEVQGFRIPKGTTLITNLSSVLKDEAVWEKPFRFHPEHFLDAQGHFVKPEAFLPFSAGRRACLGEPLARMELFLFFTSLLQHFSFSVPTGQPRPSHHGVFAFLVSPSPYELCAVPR

SMILES | inhibition at 50 µM (Trypanosoma cruzi) [%] | inhibition (Trypanosoma brucei [1]) [%] | inhibition [2] | IC50 (Cytochrome P450 1A2) [µM] | IC50 (Cytochrome P450 2C19) [µM] | inhibition at 10 µM (Trypanosoma brucei [3]) [%] | IC50 (Cytochrome P450 3A4) [µM] | IC50 (Cytochrome P450 2D6) [µM] | Ratio IC50 [4] | GI50 at 48 h [5] [µM] | MNTC at 72 h [6] [µM] | IC50 [7] [µM] | GI50 [8] [µM] | IC50 at 6 h [9] [µM] | IC50 (Cytochrome P450 2C9) [µM] | growth inhibition (GI) (Leishmania infantum) | IC50 (Pteridine reductase 1; read-out: IC50) [µM] | growth inhibition (GI) (Trypanosoma brucei [11]) [%] | IC50 [12] [µM] | Ratio (Trypanosoma brucei [13]) | other results
Nc1nc2c(O)cc(C(=O)NCc3ccc(Cl)c(Cl)c3)cc2s1 | 42 | 11.8 | 8.7% | > 25 | > 25 | > 60 | > 25 | > 25 | 2 to 100 | > 25 | > 25 | > 25 | > 25 | > 25 | > 25 | – | – | – | – | – | inhibition at 10 µM (Leishmania infantum): 24%; EC50 (Trypanosoma brucei [10]): 5.9 µM
N#Cc1ccc(COc2ccc3nc(N)sc3c2)cc1 | 15.4 | > 60 | > 60% | > 25 | < 10 | 21 to 27 | 10 to 25 | > 25 | 2 to 100 | 10 to 25 | 10 to 25 | > 25 | > 25 | > 25 | > 25 | Non-Toxic | 86.5 | 80 | 0.67 | 2 | –
Nc1nc2ccc(SC(F)(F)F)cc2s1 | 37.4 | > 60 | > 60% | > 25 | > 25 | 11 | > 25 | > 25 | 2 to 100 | < 10 | 10 to 25 | 10 to 25 | > 25 | > 25 | > 25 | Non-Toxic | 1.9 | 33 | 0.5 | 1.1 | –
COc1ccc(CN(Cc2ccc(Cl)c(Cl)c2)C(=O)c2ccc3nc(N)sc3c2)cc1OC | 47.9 | > 60 | inactive | > 25 | < 10 | > 60 | < 10 | < 10 | 2 to 100 | > 25 | 10 to 25 | > 25 | > 25 | 10 to 25 | < 10 | – | – | – | 15.9 | – | inhibition at 10 µM (Leishmania infantum): 9%; IC50 (Pteridine reductase 1): Not Active; EC50 (Trypanosoma brucei [10]): 9.7 µM
COC(=O)c1ccc(CSc2ccc3nc(N)sc3c2)cc1 | 23 | > 60 | > 60% | 10 to 25 | < 10 | 7 to 17 | < 10 | < 10 | 2 to 100 | > 25 | 10 to 25 | > 25 | > 25 | > 25 | < 10 | Non-Toxic | 47.6 | 69 | 0.92 | 2.7 | –
